Measurements published in ChEMBL document CHEMBL2417481, “Regioselective synthesis of 6-substituted-2-amino-5-bromo-4(3H)-pyrimidinones and evaluation of their antiviral activity” (Eur J Med Chem, 2013).
pEC50: −log10 of the molar value.

Assays:
[1] = tested on: Respiratory syncytial virus; test: Antiviral activity against Respiratory syncytial virus Long infected in human HeLa cells assessed as reduction in virus-induced cytopathogenicity; assay type: functional, organism-based
Procedure, shortened: (§1)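 Confluent cell monolayers (Vero, HeLa, HEL or MDCK, as named in each line) were infected with 100 CCID50 of virus while exposed to a range of compound concentrations. Cytopathicity was scored once it was complete in untreated infected controls.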

Feline coronavirus = test: Antiviral activity against Feline coronavirus infected in cat CRFK cells assessed as inhibition of virus-induced cytopathic effect by MTS assay; assay type: functional, organism-based; details: Alphacoronavirus 1, CRFK
Felid alphaherpesvirus 1 = test: Antiviral activity against Feline Herpes virus infected in cat CRFK cells assessed as inhibition of virus-induced cytopathic effect by MTS assay; assay type: functional, organism-based; details: Felid alphaherpesvirus 1, CRFK
[2] = tested on: Mammalian orthoreovirus 1; test: Antiviral activity against Reovirus-1 infected in african green monkey Vero cells assessed as reduction in virus-induced cytopathogenicity; assay type: functional, organism-based; details: Mammalian orthoreovirus 1, Vero
Procedure, shortened: (§2)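 Confluent Vero monolayers in 96-well plates were inoculated with 100 CCID50 of virus together with varying compound concentrations. Cytopathicity was scored once it was complete in untreated virus-infected control cultures.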

Human alphaherpesvirus 1 [3] = test: Antiviral activity against thymidine kinase negative […] Herpes simplex virus-1 KOS infected in human HEL cells assessed as reduction in virus-induced cytopathogenicity; assay type: functional, organism-based; details: Human alphaherpesvirus 1, KOS; procedure, shortened: as §1
Human alphaherpesvirus 3 [4] = test: Antiviral activity against thymidine kinase negative Varicella-zoster virus 07-1 infected in human HEL cells assessed as reduction in the virus plaque formation; assay type: functional, organism-based; details: Human alphaherpesvirus 3, 07-1, HEL
Procedure, shortened: (§3)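 Confluent HEL fibroblast cultures received 20 PFU of VZV together with varying compound concentrations. Plaque formation was read when it reached completion in untreated virus controls.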

Influenza A virus [5] = test: Antiviral activity against Influenza A virus […] infected in MDCK cells assessed as reduction in virus-induced cytopathogenicity; assay type: functional, organism-based; procedure, shortened: as §1
[6] = Cytotoxicity against cat CRFK cells assessed as cell viability by MTS assay; assay type: cell-based, Felis catus
Coxsackievirus B4 [7] = test: Antiviral activity against Coxsackievirus B4 infected in human HeLa cells assessed as reduction in virus-induced cytopathogenicity; assay type: functional, organism-based; details: Enterovirus B; procedure, shortened: as §1
Influenza A virus [8] = test: Antiviral activity against Influenza A virus H1N1 infected in MDCK cells assessed as reduction in virus-induced cytopathogenicity; assay type: functional, organism-based; procedure, shortened: as §1
[9] = tested on: Vesicular stomatitis virus; test: Antiviral activity against Vesicular stomatitis virus infected in human HEL cells assessed as reduction in virus-induced cytopathogenicity; assay type: functional, organism-based; procedure, shortened: as §1
[10] = Cytotoxicity against human HEL cells assessed as morphological changes; assay type: cell-based
Influenza B virus = test: Antiviral activity against Influenza B virus infected in MDCK cells assessed as reduction in virus-induced cytopathogenicity; assay type: functional, organism-based; procedure, shortened: as §1
Human alphaherpesvirus 3 [11] = test: Antiviral activity against thymidine kinase positive Varicella-zoster virus OKA infected in human HEL cells assessed as reduction in virus plaque formation; assay type: functional, cell-based, Human herpesvirus 3 strain Oka vaccine; details: Human alphaherpesvirus 3, OKA; procedure, shortened: as §3
Human alphaherpesvirus 2 = test: Antiviral activity against Herpes simplex virus-2 G infected in human HEL cells assessed as reduction in virus-induced cytopathogenicity; assay type: functional, organism-based; details: Human alphaherpesvirus 2, strain G; procedure, shortened: as §1
Human alphaherpesvirus 1 [12] = test: Antiviral activity against Herpes simplex virus-1 KOS infected in human HEL cells assessed as reduction in virus-induced cytopathogenicity; assay type: functional, organism-based; details: Human alphaherpesvirus 1, KOS; procedure, shortened: as §1
Sindbis virus = test: Antiviral activity against Sindbis virus infected in african green monkey Vero cells assessed as reduction in virus-induced cytopathogenicity; assay type: functional, organism-based; procedure, shortened: as §1
Coxsackievirus B4 [13] = test: Antiviral activity against Coxsackievirus B4 infected in african green monkey Vero cells assessed as reduction in virus-induced cytopathogenicity; assay type: functional, organism-based; details: Enterovirus B; procedure, shortened: as §1
[14] = Cytotoxicity against african green monkey Vero cells assessed as morphological changes; assay type: cell-based; details: chlorocebus sabaeus
[15] = Cytotoxicity against MDCK cells assessed as morphological changes; assay type: cell-based, Canis lupus familiaris; details: dog
Cytomegalovirus [16] = test: Antiviral activity against Cytomegalovirus Davis infected in human HEL cells assessed as reduction in virus plaque formation; assay type: functional, organism-based; details: Human betaherpesvirus 5, Davis
Procedure, shortened: (§4)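 Confluent HEL fibroblasts were inoculated with 100 PFU of CMV at graded compound concentrations. Plaques were counted once formation was complete in untreated infected controls.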

Punta Toro virus = test: Antiviral activity against Punta Toro virus infected in african green monkey Vero cells assessed as reduction in virus-induced cytopathogenicity; assay type: functional, organism-based; procedure, shortened: as §1
Cytomegalovirus [17] = test: Antiviral activity against Cytomegalovirus AD-169 infected in human HEL cells assessed as reduction in virus plaque formation; assay type: functional, organism-based; details: Human betaherpesvirus 5, AD-169, HEL; procedure, shortened: as §4
[18] = Cytotoxicity against human HeLa cells assessed as morphological changes; assay type: cell-based
[19] = tested on: Vesicular stomatitis virus; test: Antiviral activity against Vesicular stomatitis virus infected in human HeLa cells assessed as reduction in virus-induced cytopathogenicity; assay type: functional, organism-based; procedure, shortened: as §1
Human respirovirus 3 = test: Antiviral activity against Parainfluenza virus 3 infected in african green monkey Vero cells assessed as reduction in virus-induced cytopathogenicity; assay type: functional, organism-based; details: Human respirovirus 3, Vero; procedure, shortened: as §2

Row | Structure (SMILES) | pEC50 [1] | pEC50 (Feline coronavirus) | pEC50 (Felid alphaherpesvirus 1) | pEC50 [2] | pEC50 (Human alphaherpesvirus 1 [3]) | pEC50 (Influenza A virus [5]) | pEC50 (Coxsackievirus B4 [7]) | pEC50 (Influenza A virus [8]) | pEC50 [9] | MCC [10] | pEC50 (Influenza B virus) | pEC50 (Human alphaherpesvirus 1 [12]) | pEC50 (Sindbis virus) | pEC50 (Coxsackievirus B4 [13]) | MCC [14] | MCC [15] | pEC50 (Cytomegalovirus [16]) | pEC50 (Punta Toro virus) | pEC50 (Cytomegalovirus [17]) | MCC [18] | further results
1 | CCCCCc1nc(N)[nH]c(=O)c1Br | < 5.40 | < 4.00 | < 4.00 | < 4.00 | < 4.00 | < 4.00 | < 5.40 | < 4.00 | < 4.00 | > 20 µM | < 4.00 | < 4.00 | < 4.00 | < 4.00 | > 100 µM | > 100 µM | < 5.40 | < 4.00 | < 5.40 | 20 µM | pEC50 (Human alphaherpesvirus 3 [4]): < 5.40; MCC [6]: > 100 µM; pEC50 (Human alphaherpesvirus 3 [11]): < 5.40; pEC50 (Human alphaherpesvirus 2): < 4.00; pEC50 [19]: 5.70; pEC50 (Human respirovirus 3): < 4.00
2 | Nc1nc(CCc2ccccc2)c(Br)c(=O)[nH]1 | < 4.00 | < 4.00 | < 4.00 | < 4.00 | < 4.00 | < 4.00 | < 4.00 | < 4.00 | < 4.00 | > 100 µM | < 4.00 | < 4.00 | < 4.00 | < 4.00 | > 100 µM | > 100 µM | < 4.00 | < 4.00 | < 4.00 | > 100 µM | pEC50 (Human alphaherpesvirus 3 [4]): < 4.00; MCC [6]: > 100 µM; pEC50 (Human alphaherpesvirus 3 [11]): < 4.00; pEC50 (Human alphaherpesvirus 2): < 4.00; pEC50 [19]: < 4.00; pEC50 (Human respirovirus 3): < 4.00
3 | CC(C)(O)Cc1nc(N)[nH]c(=O)c1Br | < 4.00 | < 4.00 | < 4.00 | < 4.00 | < 4.00 | < 4.00 | < 4.00 | < 4.00 | < 4.00 | > 100 µM | < 4.00 | < 4.00 | < 4.00 | < 4.00 | > 100 µM | > 100 µM | < 4.00 | < 4.00 | 4.00 | > 100 µM | pEC50 (Human alphaherpesvirus 3 [4]): 4.10; MCC [6]: > 100 µM; pEC50 (Human alphaherpesvirus 3 [11]): 4.00; pEC50 (Human alphaherpesvirus 2): < 4.00; pEC50 [19]: 4.35; pEC50 (Human respirovirus 3): < 4.00
4 | Nc1nc(CC(O)c2ccc(Cl)cc2)c(Br)c(=O)[nH]1 (centres undefined) | < 4.00 | < 4.00 | < 4.00 | < 4.00 | < 4.00 | < 4.00 | < 4.00 | < 4.00 | < 4.00 | > 100 µM | < 4.00 | < 4.00 | < 4.00 | < 4.00 | > 100 µM | > 100 µM | 4.00 | < 4.00 | 4.00 | > 100 µM | pEC50 (Human alphaherpesvirus 3 [4]): 4.00; MCC [6]: > 100 µM; pEC50 (Human alphaherpesvirus 3 [11]): 4.00; pEC50 (Human alphaherpesvirus 2): < 4.00; pEC50 [19]: 4.35; pEC50 (Human respirovirus 3): < 4.00
5 | Nc1nc(CC(O)c2ccccc2C(F)(F)F)c(Br)c(=O)[nH]1 (centres undefined) | < 4.00 | < 4.00 | < 4.00 | < 4.00 | < 4.00 | < 4.00 | < 4.00 | < 4.00 | < 4.00 | > 100 µM | < 4.00 | < 4.00 | < 4.00 | < 4.00 | > 100 µM | > 100 µM | < 4.00 | < 4.00 | < 4.00 | > 100 µM | pEC50 (Human alphaherpesvirus 3 [4]): < 4.00; MCC [6]: > 100 µM; pEC50 (Human alphaherpesvirus 3 [11]): < 4.00; pEC50 (Human alphaherpesvirus 2): < 4.00; pEC50 [19]: < 4.00; pEC50 (Human respirovirus 3): < 4.00
6 | Nc1ncnc2c1ncn2C[C@H](O)CO [(S)-DHPA] | < 3.60 |  |  | < 3.60 |  |  | < 3.60 |  |  |  |  |  | < 3.60 | < 3.60 | > 250 µM |  |  | < 3.60 |  | > 250 µM | pEC50 [19]: < 3.60; pEC50 (Human respirovirus 3): < 3.60
7 | Nc1nc2c(ncn2COCCO)c(=O)[nH]1 [ACYCLOVIR] |  |  |  |  |  |  |  |  | < 3.60 | > 250 µM |  |  |  |  |  |  |  |  |  |  | 
8 | NC12CC3CC(CC(C3)C1)C2 [AMANTADINE] |  |  |  |  |  | 6.10 |  | 3.85 |  |  | < 3.70 |  |  |  |  | > 200 µM |  |  |  |  | 
9 | O=c1[nH]c(=O)n([C@H]2C[C@H](O)[C@@H](CO)O2)cc1/C=C/Br [BRIVUDINE] |  |  |  |  | < 3.60 |  |  |  | < 3.60 | > 250 µM |  | 6.40 |  |  |  |  |  |  |  |  | pEC50 (Human alphaherpesvirus 3 [4]): 4.48; pEC50 (Human alphaherpesvirus 3 [11]): 7.70
10 | Nc1ccn(C[C@@H](CO)OCP(=O)(O)O)c(=O)n1 [CIDOFOVIR] |  |  |  |  |  |  |  |  | < 3.60 | > 250 µM |  |  |  |  |  |  | 6.29 |  | 5.51 |  | 
11 | Nc1nc2c(ncn2COC(CO)CO)c(=O)[nH]1 [GANCICLOVIR] |  | < 4.00 | 6.05 |  |  |  |  |  |  | > 100 µM |  | < 4.00 |  |  |  |  | 6.42 |  | 5.51 | > 100 µM | MCC [6]: > 100 µM; pEC50 (Human alphaherpesvirus 2): 6.05
12 | NC(=O)c1ncn([C@@H]2O[C@H](CO)[C@@H](O)[C@H]2O)n1 [RIBAVIRIN] | 5.30 |  |  | < 3.60 |  | 5.14 | 4.66 | 5.02 |  |  | 5.08 |  | < 3.60 | < 3.60 | > 250 µM | > 100 µM |  | 3.95 |  | > 250 µM | 
13 | CC(N)C12CC3CC(CC(C3)C1)C2 (centres undefined) [RIMANTADINE] |  |  |  |  |  |  |  |  |  |  | < 3.70 |  |  |  |  | > 200 µM |  |  |  |  | 
